Our source for the inhibition, IC50 and Ki values is ChEMBL document CHEMBL1139620, “Synthesis of a small library of diketopiperazines as potential inhibitors of calpain” (Bioorg Med Chem Lett, 2005).

Each structure is given as a SMILES string. Where a SMILES comes first, the peptide text is derived from it. [ ]: non-standard residue; d: D form. The star is where a group is joined. ξ: configuration not given here. ξF = NC(Cc1ccccc1)C(=O)O; Cbz = O=C(OCc1ccccc1)*

Assay [1] concerns the target T1, Calpain-1 catalytic subunit (Homo sapiens) (UniProt P07384).
T1 sequence (whole entry): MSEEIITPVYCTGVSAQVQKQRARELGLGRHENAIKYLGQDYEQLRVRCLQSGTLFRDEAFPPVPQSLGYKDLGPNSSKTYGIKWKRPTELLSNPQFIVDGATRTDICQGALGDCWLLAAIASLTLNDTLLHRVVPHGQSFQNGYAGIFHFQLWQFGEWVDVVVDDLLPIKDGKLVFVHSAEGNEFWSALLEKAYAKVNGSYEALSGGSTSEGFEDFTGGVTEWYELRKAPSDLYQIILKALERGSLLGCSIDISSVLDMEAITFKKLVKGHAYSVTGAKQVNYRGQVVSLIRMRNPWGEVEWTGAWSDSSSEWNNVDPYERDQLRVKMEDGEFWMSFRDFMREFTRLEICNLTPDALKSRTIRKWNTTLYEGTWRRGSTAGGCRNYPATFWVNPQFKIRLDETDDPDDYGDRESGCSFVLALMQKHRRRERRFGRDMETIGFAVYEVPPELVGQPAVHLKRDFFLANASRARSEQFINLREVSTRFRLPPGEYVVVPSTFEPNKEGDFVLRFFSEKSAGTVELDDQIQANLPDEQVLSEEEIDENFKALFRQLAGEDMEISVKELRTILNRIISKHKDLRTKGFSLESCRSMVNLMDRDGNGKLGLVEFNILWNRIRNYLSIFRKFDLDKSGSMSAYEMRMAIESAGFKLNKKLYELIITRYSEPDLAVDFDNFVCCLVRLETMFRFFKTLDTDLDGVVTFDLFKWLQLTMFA
Nature of the assay: Percent inhibition of human calpain 1 at 120 uM; Inhibition within […]. The method, boiled down:
(§1)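 Recombinant human calpain I expressed in baculovirus, continuous fluorescence assay with Suc-Leu-Tyr-AMC (8 mM stock) in Tris 50 mM pH 7.3, EDTA 0.5 mM, βME 10 mM. Started with CaCl2 (40 mM stock). Ex 380/em 460 nm, linear for at least 2 min. Percent inhibition is the drop in initial rate against DMSO-only controls at the highest concentration tested. Values are within 10%.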

In assay [2] the target is T1, Calpain-1 catalytic subunit (Homo sapiens). Description: Percent inhibition of recombinant human calpain 1 at highest concentration of 150 uM; Inhibition values are within […]. The method, boiled down:
as §1

Assay [3] shares this target. Nature of the assay: Percent inhibition of human calpain 1 at 160 uM; Inhibition within […]. The method, boiled down: as §1
Assay [4] in a line: Concentration required for inhibition of calpain. The method, boiled down: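 Calpain I (recombinant human, baculovirus-expressed) was hydrolysing Suc-Leu-Tyr-AMC in Tris 50 mM pH 7.3 with EDTA 0.5 mM and βME 10 mM, activated by CaCl2 (40 mM stock). Fluorescence was followed continuously at ex 380/em 460 nm. The value is the concentration giving a 50% decrease in initial hydrolysis rate relative to DMSO controls.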

The target of assay [5] is T1, Calpain-1 catalytic subunit (Homo sapiens). Nature of the assay: Percent inhibition of human calpain 1 at 680 uM; Inhibition within […]. The method, boiled down:
as §1

For assay [6] the target is unchanged. Nature of the assay: Percent inhibition of human calpain 1 at 100 uM; Inhibition within […]. The method, boiled down:
as §1

For assay [7] the target is unchanged. Description: Percent inhibition of human calpain 1 at 500 uM; Inhibition within […]. The method, boiled down: as §1
A short description of assay [8]: Binding affinity for rat erythrocyte calpain.
Assay [9] addresses T1, Calpain-1 catalytic subunit (Homo sapiens). Description: Percent inhibition of human calpain 1 at 350 uM; Inhibition within […]. The method, boiled down:
as §1

For assay [10] the target is unchanged. Description: Percent inhibition of human calpain 1 at 610 uM; Inhibition within […]. The method, boiled down: as §1
Assay [11] shares this target. Nature of the assay: Percent inhibition of human calpain 1 at 190 uM; Inhibition within […]. The method, boiled down: as §1
The target is the same in assay [12]. Description: Percent inhibition of human calpain 1 at 920 uM; Inhibition within […]. The method, boiled down: as §1
Assay [13] shares this target. Nature of the assay: Percent inhibition of human calpain 1 at highest 200 uM; Inhibition within […]. The method, boiled down: as §1
For assay [14] the target is unchanged. Nature of the assay: Percent inhibition of human calpain 1 at 210 uM; Inhibition within […]. The method, boiled down: as §1
The target is the same in assay [15]. Description: Percent inhibition of human calpain 1 at 280 uM; Inhibition within […]. The method, boiled down:
as §1

For assay [16] the target is unchanged. Description: Percent inhibition of human calpain 1 at 180 uM; Inhibition within […]. The method, boiled down: as §1
For assay [17] the target is unchanged. Description: Percent inhibition of human calpain 1 at 550 uM; Inhibition within […]. The method, boiled down:
as §1

For assay [18] the target is unchanged. Nature of the assay: Percent inhibition of human calpain 1 at 650 uM; Inhibition within […]. The method, boiled down:
as §1

The target is the same in assay [19]. Nature of the assay: Percent inhibition of human calpain 1 at 97 uM; Inhibition within […]. The method, boiled down: as §1
For assay [20] the target is unchanged. Nature of the assay: Percent inhibition of human calpain 1 at 300 uM; Inhibition within […]. The method, boiled down:
as §1

Assay [21] has the same target. Nature of the assay: Percent inhibition of human calpain 1 at 90 uM; Inhibition within […]. The method, boiled down: as §1
The target is the same in assay [22]. Nature of the assay: Percent inhibition of human calpain 1 at 580 uM; Inhibition within […]. The method, boiled down:
as §1

Assay [23] has the same target. Description: Percent inhibition of human calpain 1 at 110 uM; Inhibition within […]. The method, boiled down:
as §1

Assay [24] has the same target. Description: Percent inhibition of human calpain 1 at 360 uM; Inhibition within […]. The method, boiled down:
as §1

For assay [25] the target is unchanged. Nature of the assay: Percent inhibition of human calpain 1 at 170 uM; Inhibition within […]. The method, boiled down:
as §1

For assay [26] the target is unchanged. Description: Percent inhibition of human calpain 1 at 130 uM; Inhibition within […]. The method, boiled down: as §1

The term inhibition denotes the change of the read-out against control, counted positive when it falls. `O=C1N[C@@H](Cc2ccc(O)cc2)C(=O)N[C@H]1COCc1ccccc1` registered an inhibition in assay [1] of 0%. In the case of `COC(=O)C[C@@H]1NC(=O)[C@H](COCc2ccccc2)NC1=O`, the inhibition in assay [2] came out at 0%. `COC(=O)C[C@@H]1NC(=O)[C@H](Cc2ccccc2)NC1=O` yielded an inhibition in assay [3] of 13%. What is called IC50 is the concentration that gives 50% inhibition. Low readings indicate greater potency, high ones weaker potency. Regarding `COc1c([C@@H](O)CC(C)C)ccc2c1C(=O)OCc1cc(C)cc(O)c1O2` [PENICILLIDE], in [4], the IC50 came out at 7100 nM. As to `CN1C(=O)[C@H](Cc2ccc(O)cc2)N(C)C(=O)[C@@H]1Cc1ccc(O)cc1`, the inhibition in [5] amounted to 0%. Further, in [4], the IC50 was determined as 800 nM. In assay [6], `O=C1N[C@@H](Cc2c[nH]c3ccccc23)C(=O)N[C@H]1Cc1ccccc1` returned an inhibition of 0%.

`O=C1N[C@@H](Cc2ccc(O)cc2)C(=O)N[C@H]1Cc1ccc(O)cc1`: in assay [7], the inhibition came to 0%.

The term Ki denotes the equilibrium dissociation constant of an inhibitor or competing ligand from its target. As for `CC(C)[C@H](NC(=O)OCc1ccccc1)C(=O)NC(C=O)Cc1ccccc1` (stereo partly drawn) (Cbz-Val-[ξF]-aldehyde), the affinity in [8] corresponds to a Ki of 10 nM. Consider `CN1C(=O)[C@H](Cc2ccc(OCc3ccccc3)cc2)N(C)C(=O)[C@@H]1Cc1ccc(OCc2ccccc2)cc1`, for which, in assay [9], the inhibition was 50%.

As to `COC(=O)C[C@H]1NC(=O)[C@H](Cc2ccccc2)NC1=O`, the inhibition in assay [10] was 25%.

On to `C[C@H](O)[C@@H]1NC(=O)[C@H](Cc2ccccc2)NC1=O`, for which the inhibition in [11] was found to be 30%. For the molecule `O=C(O)/C(S)=C/c1ccc(I)cc1`, the midpoint of inhibition in assay [4], the IC50, lay at 400 nM. On to `CC(C)C[C@@H]1NC(=O)[C@H](Cc2c[nH]c3ccccc23)NC1=O`, for which, in assay [12], the inhibition worked out at 0%. On to `CC(C)[C@@H]1NC(=O)[C@H](Cc2ccc(OCc3ccccc3)cc2)NC1=O`, for which, in assay [13], the inhibition was found to be 0%.

In turn, `COC(=O)C[C@@H]1NC(=O)[C@H](Cc2ccc(OCc3ccccc3)cc2)NC1=O` came in with an inhibition in assay [1] of 0%.

In [14], `COC(=O)C[C@H]1NC(=O)[C@H](Cc2ccc(O)cc2)NC1=O` returned an inhibition of 0%. In assay [9], `Cc1ccc(S(=O)(=O)/N=C(/N)NCCC[C@@H]2NC(=O)[C@H](Cc3ccccc3)NC2=O)cc1` had an inhibition of 0%. With `O=C1N[C@@H](Cc2ccccc2)C(=O)N[C@H]1Cc1ccccc1`, in assay [15], the inhibition stood at 0%. Turning to `O=C1N[C@@H](Cc2ccc(O)cc2)C(=O)N[C@H]1Cc1ccccc1`, in assay [16], the inhibition stood at 0%. In assay [17], `CC(C)c1ncc(Cc2ccccc2)nc1O` gave an inhibition of 0%. Inhibition in assay [4] was half-maximal at 1300 nM (IC50).

In assay [18], `O=C1N[C@@H](Cc2ccc(OCc3ccccc3)cc2)C(=O)N[C@H]1Cc1ccccc1` yielded an inhibition of 50%.

Take `O=C1N[C@@H](Cc2ccc(OCc3ccccc3)cc2)C(=O)N[C@H]1Cc1ccc(OCc2ccccc2)cc1`: in assay [19], the inhibition stood at 50%.

Turning to `CN1C(=O)[C@H](Cc2ccccc2)N(C)C(=O)[C@@H]1Cc1ccccc1`, the inhibition in [20] was determined as 0%.

Regarding `COC(=O)C[C@@H]1NC(=O)[C@H](Cc2ccc(O)cc2)NC1=O`, the inhibition in assay [21] came out at 25%. Molecule `C[C@H](O)[C@@H]1NC(=O)[C@H](Cc2ccc(O)cc2)NC1=O` came in with an inhibition in assay [22] of 0%. On to `O=C1N[C@@H](Cc2c[nH]c3ccccc23)C(=O)N[C@H]1Cc1ccc(O)cc1`, for which the inhibition in [2] was found to be 0%.

As to `CC(C)C[C@@H]1NC(=O)[C@H](COCc2ccccc2)NC1=O`, the inhibition in assay [23] turned out to be 0%.

`CC(C)C[C@@H]1NC(=O)[C@H](Cc2ccc(O)cc2)NC1=O` showed an inhibition in [11] of 0%. Consider `CN1C(=O)[C@H](Cc2ccc(O)cc2)N(C)C(=O)[C@@H]1Cc1ccccc1`, for which, in assay [24], the inhibition was 0%. Consider `O=C1N[C@@H](Cc2ccccc2)C(=O)N[C@H]1COCc1ccccc1`, for which, in assay [20], the inhibition is 0%.

Molecule `O=C1N[C@@H](Cc2c[nH]c3ccccc23)C(=O)N[C@H]1Cc1c[nH]c2ccccc12` came in with an inhibition in assay [16] of 0%. Consider `O=C1N[C@@H](Cc2c[nH]c3ccccc23)C(=O)N[C@H]1COCc1ccccc1`, for which the inhibition in assay [13] is 0%. For `Cc1ccc(S(=O)(=O)/N=C(/N)NCCC[C@@H]2NC(=O)[C@H](Cc3ccc(O)cc3)NC2=O)cc1`, in assay [25], the inhibition came out at 0%. The molecule `CC(C)C[C@@H]1NC(=O)[C@H](Cc2ccccc2)NC1=O` gave an inhibition in [26] of 0%.
